Experimental data from ChEMBL document CHEMBL1132274, “2,7-Disubstituted amidofluorenone derivatives as inhibitors of human telomerase” (J Med Chem, 1999).
Activity calls are given as the source filed them. The calls are words filed in the database; no cut-off is given here.

molecular target: Telomerase reverse transcriptase (Homo sapiens, UniProt O14746); assay: Inhibitory activity against telomerase
In short: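 Modified TRAP with extract from exponentially growing A2780 ovarian carcinoma cells. Telomerase then inactivated at 80 °C for 5 min, CX primer and Taq added, 31 PCR cycles. Products analysed by denaturing PAGE with phosphorimaging/autoradiography, or by filter scintillation counting.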

Sequence of Telomerase reverse transcriptase (O14746 whole entry): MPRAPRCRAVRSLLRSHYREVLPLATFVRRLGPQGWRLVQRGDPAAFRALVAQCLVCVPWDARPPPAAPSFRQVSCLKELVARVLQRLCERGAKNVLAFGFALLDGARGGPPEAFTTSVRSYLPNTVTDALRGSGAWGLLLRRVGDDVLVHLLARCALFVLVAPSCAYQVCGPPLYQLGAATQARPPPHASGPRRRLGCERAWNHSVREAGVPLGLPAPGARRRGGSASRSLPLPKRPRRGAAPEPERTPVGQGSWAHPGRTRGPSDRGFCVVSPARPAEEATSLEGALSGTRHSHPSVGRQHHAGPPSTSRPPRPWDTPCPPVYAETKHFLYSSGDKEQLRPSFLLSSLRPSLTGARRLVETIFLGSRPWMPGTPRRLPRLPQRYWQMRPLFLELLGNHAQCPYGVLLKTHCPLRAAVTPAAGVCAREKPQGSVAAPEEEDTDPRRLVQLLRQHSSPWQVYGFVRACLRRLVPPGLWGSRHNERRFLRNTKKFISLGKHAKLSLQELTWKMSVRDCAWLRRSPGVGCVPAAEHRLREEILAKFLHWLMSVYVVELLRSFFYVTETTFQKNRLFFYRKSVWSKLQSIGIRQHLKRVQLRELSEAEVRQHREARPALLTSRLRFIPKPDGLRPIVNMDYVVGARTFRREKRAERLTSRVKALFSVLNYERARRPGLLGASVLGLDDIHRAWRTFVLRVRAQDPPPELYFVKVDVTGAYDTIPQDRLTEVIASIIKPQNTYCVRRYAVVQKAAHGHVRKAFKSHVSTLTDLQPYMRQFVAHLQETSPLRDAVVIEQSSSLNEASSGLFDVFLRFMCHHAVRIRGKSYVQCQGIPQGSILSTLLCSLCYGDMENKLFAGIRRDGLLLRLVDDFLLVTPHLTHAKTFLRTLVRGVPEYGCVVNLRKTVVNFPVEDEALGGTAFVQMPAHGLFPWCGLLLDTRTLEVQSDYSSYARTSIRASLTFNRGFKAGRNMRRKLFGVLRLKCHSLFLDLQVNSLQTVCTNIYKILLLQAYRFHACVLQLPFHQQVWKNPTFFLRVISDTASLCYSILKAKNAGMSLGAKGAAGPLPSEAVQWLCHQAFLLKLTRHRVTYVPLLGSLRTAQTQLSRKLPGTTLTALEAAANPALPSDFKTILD

SMILES	IC50 [µM]
CC1CCN(CCC(=O)Nc2ccc3c(c2)C(=O)c2cc(NC(=O)CCN4CCC(C)CC4)ccc2-3)CC1	> 20
CCN1CCN(CCC(=O)Nc2ccc3c(c2)C(=O)c2cc(NC(=O)CCN4CCN(CC)CC4)ccc2-3)CC1	17
CN1CCN(CCC(=O)Nc2ccc3c(c2)C(=O)c2cc(NC(=O)CCN4CCN(C)CC4)ccc2-3)CC1	44

Now from value to molecule:

IC50 [µM]	SMILES
> 20	CC1CCCC[N+]1(C)CCC(=O)Nc1ccc2c(c1)C(=O)c1cc(NC(=O)CC[N+]3(C)CCCCC3C)ccc1-2 (configuration not stated)
27.3	C[N+]1(CCC(=O)Nc2ccc3c(c2)C(=O)c2cc(NC(=O)CC[N+]4(C)CCOCC4)ccc2-3)CCOCC1
14	CCC1CCCCN1CCC(=O)Nc1ccc2c(c1)C(=O)c1cc(NC(=O)CCN3CCCCC3CC)ccc1-2 (configuration not stated)

test system: A2780; assay: Cytotoxicity activity of the compound was measured in human ovarian cell line A2780 using sulforhodamine B (SRB) assay; assay type: functional, cell-based
In short: (§1)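 SRB growth-inhibition assay in human ovarian carcinoma cells: 3000–6000 cells/well attached overnight, then salts (dissolved at 500 μM in water) added in quadruplicate at final 0.05, 0.25, 1, 5 and 25 μM. After 96 h, cells fixed with ice-cold 10% TCA and stained with 0.4% SRB. Mean A540 expressed as % of untreated control; IC50 = concentration giving 50% growth inhibition.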

SMILES	IC50 [µM]
CN1CCN(CCC(=O)Nc2ccc3c(c2)C(=O)c2cc(NC(=O)CCN4CCN(C)CC4)ccc2-3)CC1	> 25

test system: CH1; assay: Cytotoxicity measured in human ovarian cell line CH1 using sulforhodamine B (SRB) assay.; assay type: functional, cell-based; in short: as §1

SMILES	IC50 [nM]
CC1CCN(CCC(=O)Nc2ccc3c(c2)C(=O)c2cc(NC(=O)CCN4CCC(C)CC4)ccc2-3)CC1	> 25000
CC1CCCC[N+]1(C)CCC(=O)Nc1ccc2c(c1)C(=O)c1cc(NC(=O)CC[N+]3(C)CCCCC3C)ccc1-2 (configuration not stated)	2600
CCN1CCN(CCC(=O)Nc2ccc3c(c2)C(=O)c2cc(NC(=O)CCN4CCN(CC)CC4)ccc2-3)CC1	> 25000
C[N+]1(CCC(=O)Nc2ccc3c(c2)C(=O)c2cc(NC(=O)CC[N+]4(C)CCOCC4)ccc2-3)CCOCC1	2150
CN1CCN(CCC(=O)Nc2ccc3c(c2)C(=O)c2cc(NC(=O)CCN4CCN(C)CC4)ccc2-3)CC1	> 25000
CCC1CCCCN1CCC(=O)Nc1ccc2c(c1)C(=O)c1cc(NC(=O)CCN3CCCCC3CC)ccc1-2 (configuration not stated)	2150

molecular target: DNA polymerase I, thermostable (Thermus aquaticus) (UniProt P19821); assay: Inhibitory activity against taq polymerase at 10 uM; No inhibition
Sequence (P19821 whole entry): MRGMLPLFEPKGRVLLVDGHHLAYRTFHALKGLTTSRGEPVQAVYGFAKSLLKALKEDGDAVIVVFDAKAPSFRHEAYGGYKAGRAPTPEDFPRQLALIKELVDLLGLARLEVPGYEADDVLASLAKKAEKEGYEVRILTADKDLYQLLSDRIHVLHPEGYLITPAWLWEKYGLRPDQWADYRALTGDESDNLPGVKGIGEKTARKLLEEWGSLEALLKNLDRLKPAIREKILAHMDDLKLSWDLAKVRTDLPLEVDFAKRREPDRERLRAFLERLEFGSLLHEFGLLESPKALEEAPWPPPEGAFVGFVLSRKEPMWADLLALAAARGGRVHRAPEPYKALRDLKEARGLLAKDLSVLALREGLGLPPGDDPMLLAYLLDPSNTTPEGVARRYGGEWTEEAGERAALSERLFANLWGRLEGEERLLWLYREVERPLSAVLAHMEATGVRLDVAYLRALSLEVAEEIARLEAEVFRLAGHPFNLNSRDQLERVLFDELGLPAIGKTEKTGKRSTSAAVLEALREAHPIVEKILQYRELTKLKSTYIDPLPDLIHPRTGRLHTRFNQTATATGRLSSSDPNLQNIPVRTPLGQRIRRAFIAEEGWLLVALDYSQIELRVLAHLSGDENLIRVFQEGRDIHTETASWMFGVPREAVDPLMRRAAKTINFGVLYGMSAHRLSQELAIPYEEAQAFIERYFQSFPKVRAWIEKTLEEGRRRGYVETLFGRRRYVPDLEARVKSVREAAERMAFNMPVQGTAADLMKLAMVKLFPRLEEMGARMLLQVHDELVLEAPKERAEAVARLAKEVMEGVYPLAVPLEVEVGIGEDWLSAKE

SMILES	inhibition
CC1CCN(CCC(=O)Nc2ccc3c(c2)C(=O)c2cc(NC(=O)CCN4CCC(C)CC4)ccc2-3)CC1	inactive
CCN1CCN(CCC(=O)Nc2ccc3c(c2)C(=O)c2cc(NC(=O)CCN4CCN(CC)CC4)ccc2-3)CC1	inactive
CN1CCN(CCC(=O)Nc2ccc3c(c2)C(=O)c2cc(NC(=O)CCN4CCN(C)CC4)ccc2-3)CC1	inactive

The next lines start with the values.

inhibition	SMILES
inactive	CC1CCCC[N+]1(C)CCC(=O)Nc1ccc2c(c1)C(=O)c1cc(NC(=O)CC[N+]3(C)CCCCC3C)ccc1-2 (configuration not stated)
inactive	C[N+]1(CCC(=O)Nc2ccc3c(c2)C(=O)c2cc(NC(=O)CC[N+]4(C)CCOCC4)ccc2-3)CCOCC1
inactive	CCC1CCCCN1CCC(=O)Nc1ccc2c(c1)C(=O)c1cc(NC(=O)CCN3CCCCC3CC)ccc1-2 (configuration not stated)

test system: A2780; assay: Cytotoxicity measured in human ovarian cell line A2780 using sulforhodamine B (SRB) assay; assay type: functional, cell-based; in short: as §1

SMILES	IC50 [nM]
CC1CCN(CCC(=O)Nc2ccc3c(c2)C(=O)c2cc(NC(=O)CCN4CCC(C)CC4)ccc2-3)CC1	2200
CC1CCCC[N+]1(C)CCC(=O)Nc1ccc2c(c1)C(=O)c1cc(NC(=O)CC[N+]3(C)CCCCC3C)ccc1-2 (configuration not stated)	4850
CCN1CCN(CCC(=O)Nc2ccc3c(c2)C(=O)c2cc(NC(=O)CCN4CCN(CC)CC4)ccc2-3)CC1	> 25000
C[N+]1(CCC(=O)Nc2ccc3c(c2)C(=O)c2cc(NC(=O)CC[N+]4(C)CCOCC4)ccc2-3)CCOCC1	2550
CCC1CCCCN1CCC(=O)Nc1ccc2c(c1)C(=O)c1cc(NC(=O)CCN3CCCCC3CC)ccc1-2 (configuration not stated)	2200

molecular target: DNA polymerase I, thermostable (Thermus aquaticus) (UniProt P19821); assay: Inhibitory activity against taq polymerase at 50 uM; Slight

inhibition	SMILES
Weak inhibition	CC1CCCC[N+]1(C)CCC(=O)Nc1ccc2c(c1)C(=O)c1cc(NC(=O)CC[N+]3(C)CCCCC3C)ccc1-2 (configuration not stated)

molecular target: DNA polymerase I, thermostable (Thermus aquaticus) (UniProt P19821); assay: Inhibitory activity against taq polymerase at 20 uM; No inhibition

SMILES	inhibition
CC1CCN(CCC(=O)Nc2ccc3c(c2)C(=O)c2cc(NC(=O)CCN4CCC(C)CC4)ccc2-3)CC1	inactive
CCN1CCN(CCC(=O)Nc2ccc3c(c2)C(=O)c2cc(NC(=O)CCN4CCN(CC)CC4)ccc2-3)CC1	inactive
CN1CCN(CCC(=O)Nc2ccc3c(c2)C(=O)c2cc(NC(=O)CCN4CCN(C)CC4)ccc2-3)CC1	inactive

The remaining lines, values ahead:

inhibition	SMILES
inactive	CC1CCCC[N+]1(C)CCC(=O)Nc1ccc2c(c1)C(=O)c1cc(NC(=O)CC[N+]3(C)CCCCC3C)ccc1-2 (configuration not stated)
inactive	C[N+]1(CCC(=O)Nc2ccc3c(c2)C(=O)c2cc(NC(=O)CC[N+]4(C)CCOCC4)ccc2-3)CCOCC1
inactive	CCC1CCCCN1CCC(=O)Nc1ccc2c(c1)C(=O)c1cc(NC(=O)CCN3CCCCC3CC)ccc1-2 (configuration not stated)

test system: SK-OV-3; assay: Cytotoxicity measured in human ovarian cell line SKOV-3 using sulforhodamine B (SRB) assay.; assay type: functional, cell-based; in short: as §1

SMILES	IC50 [µM]
CC1CCN(CCC(=O)Nc2ccc3c(c2)C(=O)c2cc(NC(=O)CCN4CCC(C)CC4)ccc2-3)CC1	7.6
CC1CCCC[N+]1(C)CCC(=O)Nc1ccc2c(c1)C(=O)c1cc(NC(=O)CC[N+]3(C)CCCCC3C)ccc1-2 (configuration not stated)	3.95
CCN1CCN(CCC(=O)Nc2ccc3c(c2)C(=O)c2cc(NC(=O)CCN4CCN(CC)CC4)ccc2-3)CC1	> 25
C[N+]1(CCC(=O)Nc2ccc3c(c2)C(=O)c2cc(NC(=O)CC[N+]4(C)CCOCC4)ccc2-3)CCOCC1	2.45
CN1CCN(CCC(=O)Nc2ccc3c(c2)C(=O)c2cc(NC(=O)CCN4CCN(C)CC4)ccc2-3)CC1	> 25
CCC1CCCCN1CCC(=O)Nc1ccc2c(c1)C(=O)c1cc(NC(=O)CCN3CCCCC3CC)ccc1-2 (configuration not stated)	3.15

molecular target: DNA polymerase I, thermostable (Thermus aquaticus) (UniProt P19821); assay: Inhibitory activity against taq polymerase at 50 uM; No inhibition

SMILES	inhibition
CC1CCN(CCC(=O)Nc2ccc3c(c2)C(=O)c2cc(NC(=O)CCN4CCC(C)CC4)ccc2-3)CC1	inactive
CCN1CCN(CCC(=O)Nc2ccc3c(c2)C(=O)c2cc(NC(=O)CCN4CCN(CC)CC4)ccc2-3)CC1	inactive
CN1CCN(CCC(=O)Nc2ccc3c(c2)C(=O)c2cc(NC(=O)CCN4CCN(C)CC4)ccc2-3)CC1	inactive

Results, then the molecule that gave them:

inhibition	SMILES
inactive	C[N+]1(CCC(=O)Nc2ccc3c(c2)C(=O)c2cc(NC(=O)CC[N+]4(C)CCOCC4)ccc2-3)CCOCC1
inactive	CCC1CCCCN1CCC(=O)Nc1ccc2c(c1)C(=O)c1cc(NC(=O)CCN3CCCCC3CC)ccc1-2 (configuration not stated)
